Screening data as filed in PubChem BioAssay.
DENV2 CPE rescue: inhibitors of DENV2 cytopathic effect, primary screen, cell-based, plate reader, single concentration. DENV2-infected cells, cytopathic effect rescue. CPE inhibition, % at 9.99 µM. 1.7% of 350,000 active. AID 651640, 2012; in the data active means CPE inhibition above about 20%, passing the limit was not always enough; tested in BHK-21 cells;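 further: 0% = median of neutral control wells and 100% = median of positive control wells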
E-selectin induc: E-selectin induction in HUVECs, primary screen, imaging, HUVEC, immunofluorescence imaging, single point. normalized: neutral wells 0, TNF-alpha wells 100. activation, % at 7.58 µM. 0.37% of 260,000 active. P16581. AID 686992, 2013;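 active means mean E-selectin-positive cell signal at least 10% of the positive control, reached in at least 60% of replicates, without over 20% cell loss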
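Assay system: HUVEC primary endothelial cells. Input: 3,000 HUVEC seeded per well. Doses: one compound dose added by pin transfer. Read-out basis: % PE-positive cells. Benchmarks: TNF-alpha high, DMSO low. Detection: immunofluorescence imaging. Buffer or medium: EGM-2, gelatin.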
SIRT5 block: SIRT5 desuccinylase inhibitors, primary screen, biochemical, fluorescence imaging, single point, set 5; inhibition, % at 15 µM; 1.1% of 330,000 active; Purified SirT5, succinyl-peptide AMC, trypsin-coupled fluorescence; in the data active means inhibition above about 15%
Target sequence (Q9NXA8 whole entry, looked up): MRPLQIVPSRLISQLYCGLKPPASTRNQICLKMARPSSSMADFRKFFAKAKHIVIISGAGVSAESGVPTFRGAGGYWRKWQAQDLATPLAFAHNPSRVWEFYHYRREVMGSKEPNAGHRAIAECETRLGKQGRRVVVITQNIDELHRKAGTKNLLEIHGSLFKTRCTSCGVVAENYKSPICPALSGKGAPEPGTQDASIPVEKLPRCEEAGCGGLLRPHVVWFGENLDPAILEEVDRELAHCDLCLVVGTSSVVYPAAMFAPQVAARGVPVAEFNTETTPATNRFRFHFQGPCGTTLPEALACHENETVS
Starred values were filed as active, the others as inactive; ? = inconclusive; · = no result given. Rows were chosen to be rich in hits. Some 2.9% of all compounds tested hit in one or more screens of this group.

SMILES | DENV2 CPE rescue | E-selectin induc | SIRT5 block
COc1cc2ccc(CC(=O)O)cc2cc1OC | -2 | 0 | ·
CCCC#Cc1cnc2c(c1)C(=O)N([C@@H](C)CO)C[C@H](C)[C@H](CN(C)C(=O)NC1CCCC1)O2 | 8 | 0 | -4
CCCN1C[C@H](C)[C@H](OC)CN(C)C(=O)c2cc(NC(=O)c3ccc(F)cc3)ccc2OC[C@H]1C | 0 | 0 | 16*
COC(=O)c1cn(C(=O)c2cc(OC)c(OC)c(OC)c2)c2ccccc12 | 4 | 0 | 1
Cc1cc(C)c(C(=O)Nc2ccc(S(=O)(=O)Nc3ccccn3)cc2)c(C)c1 | -3 | · | 7
COC(=O)[C@@]12C[C@@H](CC(=O)NCc3ccc(OC)c(OC)c3)C(=O)N(Cc3ccco3)C1=CCC(C)(C)C2 | 22* | 0 | 1
CCCC(=O)Nc1ccc2c(c1)OC[C@@H](C)N(Cc1ccncc1)C[C@H](C)[C@@H](OC)CN(C)C2=O | 25* | 0 | 1
C[C@H](CO)N1C[C@H](C)[C@@H](CN(C)Cc2ccncc2)Oc2ccc(NC(=O)CCC(F)(F)F)cc2CC1=O | · | -5 | -1
C[C@@H]1CN([C@H](C)CO)C(=O)c2cc(NC(=O)CCCCCC(=O)Nc3ccccc3N)ccc2O[C@@H]1CN(C)Cc1ccccc1 | 2 | 0 | 4
Cc1cccc(/C(N)=N/OC(=O)COc2ccc(Cl)cc2)c1 | · | · | 35*
COc1ccc(C)cc1NC(=O)CCN1CCN(c2ccccc2)CC1 | 5 | 0 | -3
Cc1ccc(-c2cc(C(=O)O)c3ccccc3n2)s1 | 3 | 0 | -47
CCN(Cc1ccccc1)S(=O)(=O)CCNC(=O)c1ccc(OC)cc1 | -1 | 0 | 35*
CCc1ccc(OCC(O)CN2CCN(c3ccc(OC)cc3)CC2)cc1 (configuration not stated) | 8 | · | 1
C/C=C(/C)C(=O)Nc1cccc(C2=NOC3(C2)C[C@@H](C(N)=O)N(C(=O)CC(c2ccccc2)c2ccccc2)C3)c1 (some centres not stated) | -15 | 0 | 0
CCCCCC(O)(c1ccc(OC)cc1)C(CN1CCOCC1)c1ccccc1 (configuration not stated) | -2 | 0 | -1
O=C(COC(=O)C1CC(=O)N(Cc2ccco2)C1)Nc1ccccc1[N+](=O)[O-] (configuration not stated) | -7 | · | -7
COc1ccccc1C1CC(c2ccccc2)=NN1S(=O)(=O)c1ccccc1 (configuration not stated) | -3 | 3 | 0
COc1ccc(S(=O)(=O)Nc2ccc3c(c2)C(=O)N([C@@H](C)CO)C[C@H](C)[C@@H](CN(C)Cc2ccc(C(F)(F)F)cc2)OCCCC[C@@H](C)O3)cc1 | -3 | 2 | 13
Cc1ccc(-c2ccc([C@H]3[C@H](CO)N4CCCCN(S(=O)(=O)c5cccc(C)c5)C[C@@H]34)cc2)cc1 | -2 | · | 2
COc1cc(C2c3cc4c(cc3OC(N3CCCCC3)C2C)OCO4)cc(OC)c1O (configuration not stated) | 1 | -1 | ·
O=C(NN1C(=O)NC2(CCCCC2)C1=O)c1cc(F)cc(F)c1 | 32* | 15 | -2
CNc1nc(Cl)c(SC)c(NCc2ccc(F)cc2)n1 | 3 | 0 | -1
COc1cccc(C#Cc2cnc3c(c2)C(=O)N([C@H](C)CO)C[C@H](C)[C@@H](CN(C)C(=O)C2CCC2)O3)c1 | -3 | -1 | 2
Cc1ccc(C(C)C)c(OCCCCN2CCNCC2)c1 | -13 | · | 18*
SMILES | DENV2 CPE rescue | E-selectin induc | SIRT5 block
COc1ccc(NC(=O)COc2ccc(Br)cc2)c(OC)c1 | -5 | 0 | -2
O=S(=O)(c1ccc(F)cc1)N1CCCNCC1 | -1 | 0 | -1
CCN1CCN(C(=O)c2ccc(C(F)(F)F)cc2)CC1 | 4 | 3 | 20*
CC1Sc2ccc(S(=O)(=O)N3CCC(C(=O)Nc4ccc(Cl)cc4)CC3)cc2NC1=O (configuration not stated) | 5 | · | 3
C[C@@H]1CCCCO[C@@H](CN(C)C(=O)Nc2ccc(C(F)(F)F)cc2)[C@@H](C)CN([C@H](C)CO)C(=O)c2cc(NC(=O)C3CCCCC3)ccc2O1 | 27* | 0 | 0
Nc1c(C=C2C=CC(=O)C=C2)c(=O)nc2sc(CC(=O)N3CCOCC3)nn12 | -3 | 0 | 23*
O=C(Nc1ccccc1)N1C[C@@H]2[C@H](c3ccccc31)[C@@H](CO)N2CC1CCCC1 | ? | 1 | 19*
COC(=O)C1=C(C(=O)OC)[C@@H]2N(C)c3ccccc3[C@@]23C[C@@H](C(=O)OC)N=C3N1 | 4 | 0 | 0
O=C(CS(=O)(=O)c1cn(CC(=O)N2CCCC2)c2ccccc12)Nc1ccccc1 | 0 | -4 | 2
Cn1cnc(CCNC(=O)C[C@@H]2CC[C@H]3[C@@H](COC[C@H](O)CN3C(=O)C3CCCC3)O2)c1 | 0 | 0 | -1
CCOC(=O)c1c(C)[nH]c(C)c1C(=O)COC(=O)c1cc(OC)c(OC)cc1OC | ? | · | 19*
C[C@H]1CCCCO[C@H](CN(C)S(=O)(=O)c2cccs2)[C@@H](C)CN([C@@H](C)CO)C(=O)c2cc(NS(=O)(=O)c3ccc(Cl)cc3)ccc2O1 | -12 | · | -22
CCOC(=O)c1c(C)[nH]c(C)c1C(=O)COC(=O)c1cc(OC)cc(OC)c1 | · | 0 | -5
CNC[C@@H]1OCCCC[C@@H](C)Oc2ccc(NC(=O)C3CCCCC3)cc2C(=O)N([C@@H](C)CO)C[C@H]1C | 3 | 0 | 1
COc1ccc(S(=O)(=O)Nc2ccc3c(c2)C(=O)N([C@H](C)CO)C[C@@H](C)[C@H](CN(C)Cc2ccc4c(c2)OCO4)OCCCC[C@@H](C)O3)cc1 | 3 | 1 | 5
Cn1cc(CC(=O)Nc2ccc(Nc3cccnc3)cc2)c2ccccc21 | 54* | 1 | ·
C[C@H]1CN([C@@H](C)CO)S(=O)(=O)c2ccc(-c3ccccc3F)cc2O[C@@H]1CN(C)Cc1cccnc1 | 3 | 0 | 14
CC(=O)Nc1cccc(NC(=S)Nc2ccc(F)c(Cl)c2)c1 | -1 | 4 | -7
C[C@@H]1CN([C@@H](C)CO)C(=O)c2cccc(NC(=O)C3CCOCC3)c2O[C@H]1CN(C)Cc1ccc(C(=O)Nc2ccccc2N)cc1 | 11 | 0 | 0
O=C(C(=O)c1cccnc1)c1cccnc1 | 15 | · | -3
COC(=O)CCc1ccc(O)cc1 | -9 | · | ·
Nc1ccccc1C#Cc1ccccc1 | 110* | 0 | -1
C[C@@H]1CN([C@H](C)CO)C(=O)c2c(c3ccccc3n2C)-c2ccccc2CO[C@@H]1CN(C)Cc1cccc(F)c1 | -8 | 0 | 2
O/C(=C\c1ccc2ccccc2n1)c1ccncc1 | -2 | · | 4
O=C(Cc1cccnc1)N[C@@H]1CC[C@@H](CCn2cc(Cc3ccccc3)nn2)O[C@H]1CO | 5 | 0 | 0
CC(C)NC(=O)N(C)C[C@H]1Oc2ccc(NC(=O)CCC(F)(F)F)cc2C(=O)N([C@H](C)CO)C[C@@H]1C | -1 | 0 | -13
O=C(O)CN1C(=O)/C(=C\c2cccc(OCc3ccccc3F)c2)SC1=S | 10 | 1 | -1
COC(=O)N1CCCCC1c1cc(C(=O)Nc2ccc(OC)cc2C)no1 (configuration not stated) | 51* | 0 | 0
CO[C@H]1CN(C)C(=O)c2cc(NC(C)=O)ccc2OC[C@@H](C)N(C(=O)c2ccccc2)C[C@@H]1C | 24* | 0 | -1
